The list is not random: actives were taken first. Their share in the collection is about 3.7%.
Kir21 inh: inhibitors of mouse Kir2.1 inward-rectifier potassium channel | B-score at 10 µM | HEK293-Kir2.1, FluxOR thallium flux fluorescence; hits give low values | 310,000 compounds, 0.85% hits | Inward rectifier potassium channel 2 (Mus musculus), P35561;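 active = fluorescence ratio B-score at or below minus 3 SD of library scores, with starting-brightness B-score within 2 SD, cut at about -4.2 in these data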;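 note: channel flux triggered by added potassium and thallium sulfate stimulus; B-score of peak minus minimum fluorescence over baseline after thallium stimulus; more negative B-score means stronger Kir2.1 block with less thallium influx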
Target sequence (P35561 whole entry, looked up): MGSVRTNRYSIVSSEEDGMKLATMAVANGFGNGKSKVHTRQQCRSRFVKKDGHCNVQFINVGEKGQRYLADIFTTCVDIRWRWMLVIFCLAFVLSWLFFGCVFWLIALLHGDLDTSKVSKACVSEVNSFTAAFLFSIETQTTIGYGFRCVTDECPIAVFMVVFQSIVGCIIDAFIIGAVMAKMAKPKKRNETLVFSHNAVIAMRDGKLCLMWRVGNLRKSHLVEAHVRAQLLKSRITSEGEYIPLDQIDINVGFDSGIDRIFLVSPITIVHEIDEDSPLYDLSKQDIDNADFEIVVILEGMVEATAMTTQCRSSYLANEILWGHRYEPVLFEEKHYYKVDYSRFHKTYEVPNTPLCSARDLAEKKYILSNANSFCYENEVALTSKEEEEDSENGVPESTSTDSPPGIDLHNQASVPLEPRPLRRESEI
KCNK3 block: human KCNK3 channel inhibitors, primary screen, CHO cells, FluxOR thallium flux, B-score | FluxOR fluorescence; hits give low values | B-score at 10 µM | 340,000 compounds, 0.84% hits | Potassium channel subfamily K member 3 (Homo sapiens), O14649 | AID 602410, 2012;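 active = B-score under library mean minus 4 SD, starting fluorescence ratio at most library mean plus 5 SD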;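 note: more negative B-score means stronger inhibition of thallium flux through KCNK3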
KCNQ1 inh: inhibitors of human KCNQ1 channel, primary screen, cell-based, thallium flux, high-throughput; Potassium voltage-gated channel subfamily KQT member 1 (Homo sapiens), P51787; CHO-K1 KCNQ1, FluxOR thallium flux fluorescence; hits give high values; AID 2642, 2010; 310,000 compounds, 1.3% hits; B-score at 10 µM;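 active = compounds whose thallium flux B-score, printed positive for inhibition, exceeds three library SD while starting fluorescence stays within three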;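 note: channel opened by potassium depolarization with thallium stimulus after 20 min compound exposure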
hERG rescue: hERG rescue from dofetilide block, primary screen, cell-based, CHO-hERG, FluxOR thallium flux, dofetilide IC70; dofetilide IC70 present; 310,000 compounds, 0.51% hits; AID 1511, 2009; activation (rescue from dofetilide block), less the hit threshold, % at 10 µM;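 active = activation above the mean of controls blocked by dofetilide plus 5 SD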;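 note: thallium influx through hERG after potassium depolarization seen as dye fluorescence rise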
KCNK9 block: KCNK9 potassium channel inhibitors, primary screen, HEK293 cells, thallium flux | Potassium channel subfamily K member 9 (Homo sapiens), Q9NPC2 | FluxOR thallium flux fluorescence; hits give low values | B-score at 10 µM | 310,000 compounds, 1.2% hits | AID 488922, 2010;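 active = ratio B-score over 3 SD below the library mean, with starting fluorescence within 5 SD of its mean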;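 note: negative B-score means less thallium flux so channel inhibition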
KCNQ1 pot: potentiators or activators of KCNQ1 channel, primary screen, cell-based, thallium flux, high-throughput; B-score at 10 µM; 310,000 compounds, 0.35% hits; CHO-K1 KCNQ1, thallium flux FluxOR fluorescence; hits give high values;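 active = fluorescence ratio B-score, a plate-corrected score, at least three library SD, with initial intensity B-score within 5 SD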
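Doses: Single concentration per compound, DMSO matched to controls | Test system: KCNQ1-transfected CHO-K1 cells | Timing: 90 min dye loading and 20 min compound exposure, both at room temperature | Measured by: Kinetic FluxOR thallium fluorescence, 10-s 1-Hz baseline, 110-s post-stimulus read | Medium: Assay buffer with matched DMSO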
* hit, by the source's call; i = inactive; nt = not tested or not shown.

SMILES	Kir21 inh	KCNK3 block	KCNQ1 inh	hERG rescue	KCNK9 block	KCNQ1 pot
COc1ccc(CSc2ccc(-c3nc4ccccn4c3NCc3ccccc3)cc2OC)cc1	-1.2	i	6*	-7	i	i
Cc1ccc(-n2nc3c(=O)n(CC(=O)NC4CCCCC4)nc(C)c3c2C)cc1	-0.23	i	i	-6	i	i
OCCNCc1cc(Br)ccc1OCc1ccc(Cl)cc1	-5*	i	i	-24	i	i
N#C/C(=C\c1c(Oc2ccc(Cl)cc2)nc2ccccn2c1=O)C(=O)NC1CCS(=O)(=O)C1 (centres undefined)	-4.4*	i	i	-19	i	i
CCSc1nc2sc3c(c2c(=O)n1-c1ccccc1C)CCN(C)C3	-0.14	i	i	-9	i	i
CCN1CCN(C(=O)CCc2nnc(CCc3ccccc3OC)o2)[C@@H](C)C1=O	0.01	i	i	-8	i	i
C=C1CC[C@@]23CC[C@]4(C)[C@@](OC2=O)([C@@H]3C1)[C@H]1O[C@H]1C1[C@@]2(C)CC[C@H](O)C(C)(C)C2CC[C@]14C (some centres undefined)	nt	i	nt	nt	nt	nt
CN(C)c1ccc(CNCCC(Cc2ccccc2)c2ccco2)cc1 (centres undefined)	-4.7*	i	i	-20	i	i
C=CCSC1=N/C(=C\c2cc(OCC)c(OC(C)=O)c([N+](=O)[O-])c2)C(=O)S1	0.02	i	9*	-17	i	i
CSc1nnnn1-c1c(C)cccc1C	-0.32	i	i	-4	i	i
NS(=O)(=O)c1ccc(NC(=S)N2CCC(Cc3ccccc3)CC2)cc1	-0.4	i	i	-12	i	i
Nc1nc2n(n1)C(=O)CC(c1ccc(Cl)cc1)N2 (centres undefined)	-0.78	i	i	5.0*	i	i
CCC(=O)Nc1cccc(C2=NOC3(C2)C[C@H](C(N)=O)N(C(=O)CC#N)C3)c1 (some centres undefined)	-0.02	i	i	6.2*	i	i
CCOc1ccc(-c2cc(C(=O)OC)[nH]n2)cc1	0.34	i	i	9.4*	i	i
S=C(Nc1ccc(Nc2ccccc2)cc1)Nc1ccccn1	0.61	i	i	-7	-7.1*	i
CC(OC(=O)C1CC1)C(=O)Nc1cc(Cl)cc(Cl)c1 (centres undefined)	nt	-8.7*	nt	nt	nt	nt
N#C/C(=C\c1ccc(N2CCOCC2)o1)C(=O)Nc1ccc(O)cc1	-5.4	i	7*	-25	i	i
CCOc1ccc(NC(=O)CN(C)C(=O)COc2cccc3c2OC(C)(C)C3)cc1OCC	nt	i	nt	nt	nt	nt
CCOC(=O)C1=CN(Cc2cccc(-c3ccc4c(c3)OCO4)c2)S(=O)(=O)N(C)C1C (centres undefined)	nt	i	nt	nt	nt	nt
CC1CN(C(=O)c2ccc(NS(=O)(=O)c3ccc(F)c(F)c3)cc2)CC(C)O1 (centres undefined)	1.7	i	i	-7	i	i
CCN1C(=O)[C@H]2[C@@H](c3ccc(-c4ccc(F)cc4)cc3)N[C@@](CC(C)C)(C(=O)OC)[C@H]2C1=O	-0.47	i	i	-8	i	i
O=C(Nc1ccncc1)c1ccc(Cl)c(S(=O)(=O)N2CCCCC2)c1	-1.5	i	i	-15	i	i
O=C(COC(=O)c1ccc(Cl)c(S(=O)(=O)N2CCOCC2)c1)NCc1ccco1	-0.01	i	i	-9	i	i
COc1ccccc1C(CCNCc1ccccc1)c1ccc(OC(C)C)cc1 (centres undefined)	-6.3*	i	i	-20	i	i
COC(=O)C(Cc1ccccc1)NC(=O)CNC(=O)c1ccccc1OC (centres undefined)	0.05	i	i	-3	i	i
SMILES	Kir21 inh	KCNK3 block	KCNQ1 inh	hERG rescue	KCNK9 block	KCNQ1 pot
Cc1csc(NC(=O)C(C)Oc2ccc(Br)cc2)n1 (centres undefined)	-5*	i	i	-20	i	i
O=C1CSC(c2ccncc2)N1Cc1ccco1 (centres undefined)	-0.98	i	i	-6	i	i
CN(C)Cc1ccccc1C(O)(c1ccccc1)c1ccccc1	-4.7*	i	i	-6	i	i
NS(=O)(=O)c1ccc(CCNC(=O)CSc2nc3ccccc3c(=O)n2CCC(=O)N2CCCCC2)cc1	-2.1	i	i	-3	i	i
CCOc1ccc(/C=C2\SC(=O)N(CCNC(=O)C3COc4ccccc4O3)C2=O)cc1OC (centres undefined)	0.09	i	i	-16	i	i
c1ccc2c(Nc3ccc(N4CCOCC4)cc3)nc(N3CCOCC3)nc2c1	0.38	i	i	0	i	i
COc1cc2[nH]c(C(=O)NCc3ccccc3)cc2c(OC)c1OC	-6.3*	i	i	-3	i	i
COc1ccc(CNCCC(c2ccc(OC(C)C)cc2)c2ccccc2OC)cc1OC (centres undefined)	-3.3	i	i	-16	i	i
Cc1ccc(C)c2[nH]c(=O)c(CN(Cc3ccc4c(c3)OCO4)Cc3nnnn3Cc3ccco3)cc12	1.9	-9.4*	i	-11	-7.1*	i
COc1cc(C(=S)N2CCOCC2)ccc1OC(=O)c1ccc([N+](=O)[O-])cc1[N+](=O)[O-]	-0.01	i	i	5.9*	i	i
OC[C@H]1O[C@@](CO)(O[C@H]2O[C@H](CO)[C@@H](O)[C@H](O)[C@H]2O)[C@@H](O[C@H]2O[C@H](CO)[C@@H](O)[C@H](O)[C@H]2O)[C@@H]1O	nt	i	nt	nt	nt	nt
Cc1cccc(C(=O)NC(=S)N2CCc3ccccc3C2)c1	1.1	i	i	21*	i	13*
Cc1cccc(-c2nnc(NC(=O)c3ccc(Cl)cc3)o2)c1	-0.24	i	i	-12	i	9*
CCN(CC)CCN(C(=O)c1cc2ccccc2cc1OC)c1nc2ccc(OC)cc2s1	0.45	i	9*	-22	i	i
COc1ccc2c(c1)O/C(=C\c1sccc1C)C2=O	0.78	i	i	-10	i	i
Cn1c(=N)n(CC(O)c2cccc3ccccc23)c2ccccc21 (centres undefined)	-4.4*	i	i	-10	i	i
Cc1cc(NC(=O)c2ccc(C)c(C)c2)no1	-1.4	i	i	-1	i	i
CN=C1N(C)C[C@@H]2[C@@H]3C(=O)N(C)C(=O)[C@@H]3[C@](C)(C(=O)OC)N12	nt	i	nt	nt	nt	nt
CCC1CCCCN1C(=O)COC(=O)CN(C)S(=O)(=O)c1ccc(NC(C)=O)cc1 (centres undefined)	-0.29	i	i	-13	i	i
